Assay outcomes (PubChem BioAssay)
The list is not random: actives were taken first. Their share in the collection is about 3.8%.
KCNQ1 block = blocks the human KCNQ1 potassium channel; CHO-K1 KCNQ1, FluxOR thallium flux fluorescence; stronger effect = higher value; P51787; 310,000 compounds, 1.3% hits; AID 2642; B-score at 10 µM;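 active means compounds whose thallium flux B-score, printed positive for inhibition, exceeds three library SD while starting fluorescence stays within three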;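 further: channel opened by potassium depolarization with thallium stimulus after 20 min compound exposure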
KCNQ1 act = potentiates or activates the human KCNQ1 potassium channel. P51787. B-score at 10 µM. 310,000 compounds, 0.35% hits. CHO-K1 KCNQ1, thallium flux FluxOR fluorescence; stronger effect = higher value;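 active means fluorescence ratio B-score, a plate-corrected score, at least three library SD, with initial intensity B-score within 5 SD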
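Material: CHO-K1 cells stably expressing KCNQ1. Medium: assay buffer for compound exposure, DMSO matched across wells. Reagent: K+/Tl+ depolarizing stimulus. Compound dosing: single-concentration screen. Times: 37 °C overnight plating, 90-min dark dye load, 20-min compound pretreatment. Technique: FluxOR Tl+ flux fluorescence.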
KCNK3 inh = human KCNK3 channel inhibition, primary screen; CHO-KCNK3 thallium flux, FluxOR fluorescence; stronger effect = lower value; B-score at 10 µM; 340,000 compounds, 0.84% hits;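 active means B-score under library mean minus 4 SD, starting fluorescence ratio at most library mean plus 5 SD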;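 further: more negative B-score means stronger inhibition of thallium flux through KCNK3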
Target sequence (O14649 whole entry, looked up): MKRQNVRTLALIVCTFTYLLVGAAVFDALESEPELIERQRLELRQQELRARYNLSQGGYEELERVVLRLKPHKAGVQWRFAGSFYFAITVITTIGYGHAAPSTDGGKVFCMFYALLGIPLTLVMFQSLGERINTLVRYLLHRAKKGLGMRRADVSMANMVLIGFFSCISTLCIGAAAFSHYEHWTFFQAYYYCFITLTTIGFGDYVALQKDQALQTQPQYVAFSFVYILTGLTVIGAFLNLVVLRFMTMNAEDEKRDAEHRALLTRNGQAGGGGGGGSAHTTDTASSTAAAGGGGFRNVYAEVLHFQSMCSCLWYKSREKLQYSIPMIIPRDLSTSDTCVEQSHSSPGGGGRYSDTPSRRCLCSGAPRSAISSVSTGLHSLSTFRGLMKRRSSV
Kir21 inh = blocks the mouse Kir2.1 inward-rectifier potassium channel; P35561; HEK293-Kir2.1, FluxOR thallium flux fluorescence; stronger effect = lower value; B-score at 10 µM; 310,000 compounds, 0.85% hits;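 active means fluorescence ratio B-score at or below minus 3 SD of library scores, with starting-brightness B-score within 2 SD, cut at about -4.2 in these data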;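 further: channel flux triggered by added potassium and thallium sulfate stimulus; B-score of peak minus minimum fluorescence over baseline after thallium stimulus; more negative B-score means stronger Kir2.1 block with less thallium influx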
KCNK9 block = inhibitors of human KCNK9 two-pore domain potassium channel; B-score at 10 µM; HEK293 KCNK9, FluxOR thallium flux fluorescence; stronger effect = lower value; 310,000 compounds, 1.2% hits; Q9NPC2; AID 488922;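 active means ratio B-score over 3 SD below the library mean, with starting fluorescence within 5 SD of its mean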;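 further: negative B-score means less thallium flux so channel inhibition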
hERG protect = compounds protecting human hERG from proarrhythmic drug block; Q12809; CHO-hERG, FluxOR thallium flux, dofetilide IC70 present; activation (rescue from dofetilide block), less the hit threshold, % at 10 µM; 310,000 compounds, 0.51% hits; AID 1511;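 active means activation above the mean of controls blocked by dofetilide plus 5 SD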;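 further: thallium influx through hERG after potassium depolarization seen as dye fluorescence rise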
The depositor's hits bear a star.

`Cc1cc(C)c(C#N)c(SCc2ccccc2C)n1` gave KCNQ1 block inactive, KCNQ1 act inactive, KCNK3 inh inactive, Kir21 inh -0.74, KCNK9 block inactive and hERG protect -5.2.
Cc1sc(-n2c(C)cc(/C=C3\SC(=S)NC3=O)c2C)c(C#N)c1C was read as KCNQ1 block inactive, KCNQ1 act 9*, KCNK3 inh inactive, Kir21 inh -1.96, KCNK9 block inactive and hERG protect -4.0.
For CCN(C(=O)COC(=O)c1[nH]c(=O)[nH]c(=O)c1N)c1ccccc1 the results were KCNQ1 block inactive, KCNQ1 act inactive, KCNK3 inh inactive, Kir21 inh 1.86, KCNK9 block inactive and hERG protect -2.3.
For COc1ccc(OC(=O)c2cccnc2)cc1 the results were KCNQ1 block inactive, KCNQ1 act inactive, KCNK3 inh inactive, Kir21 inh -0.22, KCNK9 block inactive and hERG protect -10.7.
For CCN1CC=C2C(C#N)=C(N)C(C#N)(C#N)C(c3cc(Cl)ccc3Cl)C2C1 (stereo not given) the results were KCNQ1 block 12*, KCNQ1 act inactive, KCNK3 inh -10.1*, Kir21 inh -3.65, KCNK9 block inactive and hERG protect -11.6.
`CCn1cc(C(=O)N2CCN(c3ccccn3)CC2)c(=O)c2cc(S(=O)(=O)N(C)C3CCCCC3)ccc21` gave KCNQ1 block inactive, KCNQ1 act inactive, KCNK3 inh inactive, Kir21 inh -0.4, KCNK9 block inactive and hERG protect -14.9.
Cc1cccc(Nc2nc(N)c([N+](=O)[O-])c(NCc3ccccc3)n2)c1 was read as KCNQ1 block 7*, KCNQ1 act inactive, KCNK3 inh inactive, Kir21 inh -2.24, KCNK9 block inactive and hERG protect -8.5.
Screening CCCc1nc(SCC(=O)N2CCCCCC2)c2c(=O)n(C)c(=O)n(C)c2n1 returned KCNQ1 block inactive, KCNQ1 act inactive, Kir21 inh 0.89, KCNK9 block inactive and hERG protect -16.4.
CCN(CC)CCCNc1nc2cc(OC)c(OC)cc2c2nc(-c3cccnc3)nn12 was read as KCNQ1 block 11*, KCNQ1 act inactive, KCNK3 inh inactive, Kir21 inh 0.03, KCNK9 block inactive and hERG protect -7.3.
O=C(Nc1ccccc1C(=O)NC(Cc1ccccc1)C(=O)NC1CCCCCC1)c1ccccc1 (stereo not given) was read as KCNQ1 block 6*, KCNQ1 act inactive, KCNK3 inh inactive, Kir21 inh -0.37, KCNK9 block inactive and hERG protect -5.7.
Cc1nc2ccccc2c2c1C(=O)N(C)C2=O was read as KCNQ1 block inactive, KCNQ1 act inactive, KCNK3 inh inactive, Kir21 inh 1.1, KCNK9 block inactive and hERG protect 5.7*.
For Cc1cc(C(=O)CN2CCN(CC(=O)Nc3ccc(F)cc3)CC2)c(C)n1C1CC1 the results were KCNK3 inh inactive.
Screening CCc1cc(OCCCCNCc2ccccc2)ccc1Cl returned KCNQ1 block inactive, KCNQ1 act inactive, KCNK3 inh inactive, Kir21 inh -11*, KCNK9 block inactive and hERG protect -20.2.
For CCC(c1nnnn1Cc1ccccc1)N(Cc1ccco1)Cc1cc2cc(OC)ccc2[nH]c1=O (stereo not given) the results were KCNQ1 block inactive, KCNQ1 act inactive, KCNK3 inh inactive, Kir21 inh -0.43, KCNK9 block inactive and hERG protect -11.4.
For COC(=O)c1sccc1NC(=O)c1cc(-c2ccc(C)cc2C)nc2ccccc12 the results were KCNQ1 block 8*, KCNQ1 act inactive, KCNK3 inh inactive, Kir21 inh 1.47, KCNK9 block inactive and hERG protect -17.9.
For O=C(N/N=C/c1sc(N2CCOCC2)nc1-c1ccccc1)c1cccc(S(=O)(=O)N2CCCC2)c1 the results were KCNQ1 block 6*, KCNQ1 act inactive, KCNK3 inh inactive, Kir21 inh -0.5, KCNK9 block inactive and hERG protect -9.1.
Cc1ccc(/C(O)=C/C(=O)C(=O)NC23CC4CC(CC(C4)C2)C3)cc1 was read as KCNQ1 block inactive, KCNQ1 act 15*, KCNK3 inh inactive, Kir21 inh -0.1, KCNK9 block inactive and hERG protect 8.5*.
